A short description of data set [1]: 1-Octanol/phosphate buffer apparent partition coefficient, logP of the compound measured after 30 mins by HPLC analysis. The data set is classed as physicochemical.
Data set [2] in a line: Half life of the compound in PBS buffer at pH 7.4 by HPLC analysis. The data set is classed as physicochemical. In outline:
(§1)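 Stability run at 37 °C in PBS pH 7.4 or 80% human plasma. HPLC followed loss of parent and appearance of hydrolysis products over at least 3 half-lives. Decay fitted pseudo-first-order: kobs taken as the slope of ln(concentration) vs time, and t1/2 calculated from kobs.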

The nature of data set [3]: Half life in 80% human plasma by HPLC analysis. Type of data set: ADME, cell-free. The essentials:
as §1

Another data set has as its target T1, Tyrosinase (Agaricus bisporus, UniProt O42713).
T1 sequence (O42713 whole entry): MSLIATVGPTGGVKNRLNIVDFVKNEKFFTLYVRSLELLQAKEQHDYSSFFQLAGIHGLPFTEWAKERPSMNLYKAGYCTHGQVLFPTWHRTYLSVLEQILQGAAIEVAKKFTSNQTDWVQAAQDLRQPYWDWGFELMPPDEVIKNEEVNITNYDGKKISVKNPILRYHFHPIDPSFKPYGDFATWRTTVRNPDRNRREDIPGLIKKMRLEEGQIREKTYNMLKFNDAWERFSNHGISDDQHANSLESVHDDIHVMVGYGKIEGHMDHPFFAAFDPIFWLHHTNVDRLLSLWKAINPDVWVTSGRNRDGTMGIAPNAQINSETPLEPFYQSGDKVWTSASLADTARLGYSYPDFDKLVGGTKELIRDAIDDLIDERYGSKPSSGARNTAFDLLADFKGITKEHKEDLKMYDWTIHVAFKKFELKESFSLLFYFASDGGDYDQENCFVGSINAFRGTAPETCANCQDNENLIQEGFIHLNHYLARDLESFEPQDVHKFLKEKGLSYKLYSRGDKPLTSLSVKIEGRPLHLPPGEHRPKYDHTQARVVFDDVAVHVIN
The data set is described as follows: Substrate activity at mushroom tyrosinase assessed as half-life of the compound by HPLC analysis. Type of data set: ADME. The essentials: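 Incubated with mushroom tyrosinase at 100 units/mL. Reaction followed by HPLC to derive substrate half-life (min).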

Data set [4] in a line: Cytotoxicity against human MNT-1 cells assessed as reduction in cell viability incubated for 72 hrs by MTS assay. Type of data set: functional, cell-based. The note with it: MNT-1, 72 h. The essentials:
(§2)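 Cell lines: MNT-1 and A375 (human melanoma), B16F10 (murine melanoma) and HaCaT (human keratinocytes). Compounds incubated with cells for 72 h; IC50 reported in μM.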
Background: Tetrazolium dyes change colour on reduction, which living cells bring about.

For another data set, the system named is B16-F10. The data set is described as follows: Cytotoxicity against mouse B16-F10 cells assessed as reduction in cell viability incubated for 72 hrs by MTS assay. Type of data set: functional, cell-based. The note with it: B16-F10, 72 h. In outline:
as §2

A further data set deals with A-375. The data set is described as follows: Cytotoxicity against human A-375 cells assessed as reduction in cell viability incubated for 72 hrs by MTS assay. The data set is classed as functional, cell-based. The following applies: A-375, 72 h. In outline: as §2
In a further data set the test system is HaCaT. Put plainly: Cytotoxicity against human HaCaT cells assessed as reduction in cell viability incubated for 72 hrs by MTS assay. Type of data set: cell-based. In outline: as §2
Data set [5] can be described thus: Haemolytic activity against human erythrocytes at 0.2 to 400 uM after 1 hr. The data set is classed as ADME, cell-based, Erythrocyte. The following applies: dose 0.2-400 µM, read-out: Activity. The essentials:
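Human red blood cells exposed to compound at 0.2 to 400 μM for 1 h at 37 °C. Read-out: percentage hemolysis.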

A short description of data set [6]: Toxicity in BALB/c mouse assessed as liver tissue index at 12 mg/kg, iv administered 3 times for 1 week and measured at 2 days post-last injection (reference value: 22 +/-1). Type of data set: organism-based. The note with it: in vivo, 216 h, time 9 day.
Data set [7] in a line: Toxicity in BALB/c mouse assessed as spleen tissue index at 12 mg/kg, iv administered 3 times for 1 week and measured at 2 days post-last injection (reference value: 6 +/-1). Type of data set: organism-based. The following applies: in vivo, 216 h, time 9 day.
Data set [8] in a line: Toxicity in BALB/c mouse assessed as kidney tissue index at 12 mg/kg, iv administered 3 times for 1 week and measured at 2 days post-last injection (reference value: 13 +/-1). The note with it: in vivo, 216 h, time 9 day. Type of data set: organism-based.
Data set [9] can be described thus: Toxicity in BALB/c mouse assessed as lung tissue index at 12 mg/kg, iv administered 3 times for 1 week and measured at 2 days post-last injection (reference value: 8 +/-1). Type of data set: organism-based. The note with it: in vivo, 216 h, time 9 day.
A short description of data set [10]: Toxicity in BALB/c mouse assessed as heart tissue index at 12 mg/kg, iv administered 3 times for 1 week and measured at 2 days post-last injection (reference value: 7 +/-1). Type of data set: organism-based. The note with it: in vivo, 216 h, time 9 day.
The nature of data set [11]: Selectivity index, ratio of IC50 for human HaCaT cells to IC50 for human MNT-1 cells by MTS assay.
Data set [12] can be described thus: Selectivity index, ratio of IC50 for human HaCaT cells to IC50 for mouse B16-F10 cells by MTS assay. The following applies: HaCaT cells and B16-F10 cells, read-out: Ratio IC50. Type of data set: toxicity. In outline: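 Human HaCaT keratinocytes and the melanoma line (human A375 or murine B16F10) were each incubated with compound for 72 h, and IC50 was determined in each line. Selectivity index is HaCaT IC50 divided by melanoma-line IC50.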

Data set [13] in a line: Hepatotoxicity in BALB/c mouse assessed as gamma-GT level in plasma at 12 mg/kg, iv administered 3 times for 1 week and measured at 2 days post-last injection (reference value: 47 +/-9 U/L). The data set is classed as toxicity, organism-based. The following applies: in vivo, 216 h, time 9 day. In outline: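 BALB/c mice dosed intravenously at 12 mg/kg, 3 times per week for 1 week. Vehicle: PBS plus Cremophor (5% p/v); controls received vehicle only. Behaviour checked daily. Animals killed 2 days after the last injection; blood collected for γ-GT, and organs weighed for tissue index.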

The nature of data set [14]: Selectivity index, ratio of IC50 for human HaCaT cells to IC50 for human cells by MTS assay.

The logD is the decadic logarithm of the distribution of all forms, ionised or not, between an organic phase and buffer at a given pH. In general, half-life refers to the time needed for the level to fall by half in the phase considered. Broadly, the IC50 is the concentration that inhibits the measured activity by half. Regarding `CCOC(=O)c1ccc(/N=N/N(C)C(=O)NCCSc2ccc(O)cc2)cc1`, the logD at 0.5 h in data set [1] is 4.08. Moreover, the half-life in data set [2] is above 240 h; in data set [3] it was 30.5 h; at Tyrosinase, 3.7 min. Moreover, the IC50 was 49.4 µM in data set [4], 51 µM in the data set on B16-F10, 43.8 µM with A-375 and above 100 µM in the data set on HaCaT. The hemolysis at 1 h, up to 400 µM in data set [5] was below 1%. Further, the Activity_index in data set [6] was determined as 22; in data set [7], 6; in [8], 13; in [9], 8; in [10] it was 7. Also, the “Ratio IC50” value in [11] and in data set [14] was 2 each time. Further, the selectivity ratio in data set [12] was determined as 2. The Activity in data set [13] is 57 U/L.

Source of the values: ChEMBL document CHEMBL4825779, “Sulfur Analogues of Tyrosine in the Development of Triazene Hybrid Compounds: A New Strategy against Melanoma” (ACS Med Chem Lett, 2021).
